Where two headings read alike, the source gives them in different places.
How the values were obtained:
[1] = Octanol-water partition coefficient; type: physicochemical; conditions: pH 7.4
kidneys = test: Radiation dosimetry; type: in vivo, NOD-SCID mice
PSMA [2] = biological target: T1, PSMA (Homo sapiens, UniProt Q04609); test: PSMA inhibition assay; type: biochemical; conditions: LNCaP cell lysates, 4 μM NAAG
Procedure, shortened: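 PSMA source: LNCaP cell lysate. Test compound (0.01 nM–100 μM) incubated with 4 μM NAAG, 37 °C, 2 h. Released glutamate detected with Amplex Red glutamic acid working solution, 37 °C, 60 min; fluorescence ex 490/em 642 nm. IC50 from semilog inhibition curves, then Ki by Cheng–Prusoff. Triplicates; whole inhibition study repeated at least once.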

PSMA [3] = biological target: T1, PSMA; conditions: for comparison; cited from earlier work
[4] = system: PSMA^+ PC3 PIP and PSMA^− PC3 flu xenografts; test: Small animal PET imaging; type: in vivo, NOD-SCID mice
Procedure, shortened: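 Male NOD-SCID mice given 1 × 106 PSMA+ PC3 PIP and PSMA− PC3 flu cells s.c. in opposite flanks, cells trypsinized at 80–90% confluence into HBSS. Imaged at 3–5 mm tumors after i.v. 0.36 mCi (13.3 MBq) radiotracer in 0.2 mL PBS under isoflurane/oxygen. PET/CT at 30, 60, 120 min; 10 min per bed, 20 min total; 250–700 keV; FORE/2D-OSEM, decay/dead-time/scatter corrected.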

T1 sequence (Q04609 whole entry): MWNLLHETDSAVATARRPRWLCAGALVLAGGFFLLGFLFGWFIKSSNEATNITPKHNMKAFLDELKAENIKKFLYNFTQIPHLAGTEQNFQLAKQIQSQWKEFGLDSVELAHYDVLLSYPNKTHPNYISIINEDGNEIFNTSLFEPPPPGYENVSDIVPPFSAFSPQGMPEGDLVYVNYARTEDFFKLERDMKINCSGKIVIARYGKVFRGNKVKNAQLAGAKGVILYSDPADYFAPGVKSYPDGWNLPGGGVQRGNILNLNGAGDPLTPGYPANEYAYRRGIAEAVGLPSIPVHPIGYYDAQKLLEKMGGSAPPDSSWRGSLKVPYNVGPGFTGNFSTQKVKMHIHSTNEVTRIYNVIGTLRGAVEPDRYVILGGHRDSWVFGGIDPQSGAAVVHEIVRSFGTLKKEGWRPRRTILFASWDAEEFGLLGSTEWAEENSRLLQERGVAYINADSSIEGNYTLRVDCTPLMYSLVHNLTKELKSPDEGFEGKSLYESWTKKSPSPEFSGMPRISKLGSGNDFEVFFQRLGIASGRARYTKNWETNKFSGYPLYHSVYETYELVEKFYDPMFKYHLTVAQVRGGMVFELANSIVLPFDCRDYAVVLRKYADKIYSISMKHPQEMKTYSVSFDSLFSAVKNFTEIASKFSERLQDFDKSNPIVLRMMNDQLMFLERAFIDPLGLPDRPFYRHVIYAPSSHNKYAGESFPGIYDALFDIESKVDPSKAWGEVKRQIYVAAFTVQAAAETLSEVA

Compound: O=C(O)CCC(NC(=O)NC(CCCCNC(=O)c1ccc([18F])nc1)C(=O)O)C(=O)O (stereo not shown) [[^18F]DCFPyL, 2-(3-{1-carboxy-5-[(6-[^18F]fluoropyridine-3-carbonyl)-amino]-pentyl}-ureido)-pentanedioic acid, reference compound]
- logP [1]: -3.27
- AUC (kidneys; male, NOD-SCID, mouse, in vivo): 340.74 % ID/g-h
- biological half-life (kidneys; male, NOD-SCID, mouse, in vivo): 1.20 h

Compound: O=C(O)CCC(NC(=O)NC(CCCCNC(=O)CCc1cn(CCF)nn1)C(=O)O)C(=O)O (stereo not shown) [YC-88, 2-[3-(1-Carboxy-5-{3-[1-(2-fluoroethyl)-1 H-1,2,3-tria-zol-yl]propanamido}pentyl)ureido]pentanedioic Acid]
- Ki (PSMA [2]; 37 °C, 2 h, Cheng–Prusoff conversion): 0.0129 µM
- Ki (PSMA [2]; read-out: Ki 95% confidence intervals): 0.0087 to 0.0191 µM

Compound: O=C(O)CCC(NC(=O)NC(CCCCNC(=O)c1ccc(F)cc1)C(=O)O)C(=O)O (stereo not shown) [DCFBzL]
- Ki (PSMA [3]): 0.00019 µM

Compound: O=C(O)CCC(NC(=O)NC(CCCCNC(=O)CCc1cn(CC[18F])nn1)C(=O)O)C(=O)O (stereo not shown) [[^18F]YC-88, 2-[3-(1-carboxy-5-{3-[1-(2-[^18F]fluoroethyl)-1H-1,2,3-triazol-yl]propanamido}pentyl)ureido]-pentanedioic acid]
- uptake in normal tissues on PET images ([4]; 30, 60, 120 min postinjection): extremely low uptake
- PSMA^+ PC3 PIP tumor uptake on PET images ([4]; as early as 30 min postinjection, 0.36 mCi i.v.): Intense
- logP ([1]; 1-octanol and PBS): −3.91
- AUC (kidneys; kidneys): 70.7 % ID/g-h
- AUC ratio (agent/YC-88) (kidneys; kidneys): 1
- kidney absorbed dose, decrease compared to [^18F]DCFPyL (kidneys; kidneys): ~5 fold
- biological half-life (kidneys; kidneys, single exponential fit of % ID/g data): 1.52 h

Source: publication PMC5516890 (Bioconjugate chemistry, 2016)
